# CaV13 ICDI inh = Primary screen for inhibitors of IQ motif and Ca2+-dependent inactivation inhibitor domain binding in CACNA1D, Förster resonance energy transfer in living cells, …. hit rate 0.098% among 340,000. HEK cells, CFP/YFP FRET ICDI-IQ, plate reader, 10 min; percent FRET-ratio fall versus neutral wells. inhibition, % at 12.3 µM. AID 743397;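 active means mean replicate inhibition of at least 30% and at least 1% of replicates passing that level; inconclusive means only one of the two criteria is met; inactive means neither criterion is met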;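 further: 0% = median of the neutral control wells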
# Hck Nef HTS = blocks Nef-activated human Hck kinase | P08631 | Recombinant Hck-YEEI plus Nef, Z-Lyte FRET kinase assay | inhibition, % at 20 µM | hit rate 0.68% among 220,000;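 active means Hck-Nef kinase inhibition above about 50%, limit read from the data; inactive means inhibition below that limit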;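 further: 0% = DMSO with Hck plus Nef and 100% = Hck alone without Nef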
# Target sequence (P08631 whole entry, looked up): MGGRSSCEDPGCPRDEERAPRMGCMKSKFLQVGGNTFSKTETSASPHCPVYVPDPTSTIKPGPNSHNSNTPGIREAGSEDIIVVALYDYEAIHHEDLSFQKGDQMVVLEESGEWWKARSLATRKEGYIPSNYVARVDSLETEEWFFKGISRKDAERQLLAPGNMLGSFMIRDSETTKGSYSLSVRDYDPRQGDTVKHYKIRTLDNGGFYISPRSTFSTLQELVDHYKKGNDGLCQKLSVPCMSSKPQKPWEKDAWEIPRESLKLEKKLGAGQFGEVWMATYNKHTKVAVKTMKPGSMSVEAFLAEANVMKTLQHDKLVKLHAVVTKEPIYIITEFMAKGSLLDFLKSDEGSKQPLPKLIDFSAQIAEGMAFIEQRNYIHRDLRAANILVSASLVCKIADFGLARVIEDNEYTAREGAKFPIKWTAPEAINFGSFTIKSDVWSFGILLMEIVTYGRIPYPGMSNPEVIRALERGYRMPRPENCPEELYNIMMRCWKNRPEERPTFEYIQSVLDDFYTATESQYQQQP
# Runt-CBFb FRET = inhibitors of human RUNX1 Runt domain binding to CBFb; hit rate 0.46% among 220,000; Q01196+Q13951; Cerulean-Runt/Venus-CBFb FRET ratio 530/480, 1 h; inhibition, % at 20 µM;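 active means inhibition over about 50% at 20 µM in the single-dose screen, limit read from the data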;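 further: 0% = DMSO wells and 100% = excess unlabeled CBFb competitor control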
#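 Assay system: Cerulean-Runt domain / Medium: Tris 50 mM pH 7.5, KCl, K2SO4, 0.01% BSA / Timing: protein complex preformed 1 h, compound exposure 1 h, room temperature, dark / Measured by: FRET, excitation 422 nm, emission at 530 and 480 nm / Evaluation: loss of energy transfer signal / Control set: 5 µM unlabeled CBFb as full-inhibition high control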
# Runt-SMMHC FRET = Runt domain-CBFb-SMMHC interaction inhibition; hit rate 0.74% among 220,000; Cerulean-Runt/Venus-CBFb-SMMHC FRET ratio 530/480, 1 h; inhibition, % at 20 µM; Q01196+Q13951; AID 1434;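 active means mean inhibition across duplicate retests at 20 µM reaching about 50%, limit read from the data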;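 further: 0% = DMSO wells and 100% = wells with excess untagged CBFb-SMMHC; inhibitors lower the FRET ratio by blocking Runt binding to CBFb-SMMHC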
# RanGTP-Imp inh = inhibitors of RanGTP-importin-beta interaction, primary screen, biochemical, FRET, CFP-Ran, YFP-importin-beta, homogeneous; cell-free CFP-Ran/YFP-importin-beta FRET ratio; inhibition, % (no concentration beside the values); hit rate 1.1% among 300,000; AID 2216;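 active means more than half of the replicate wells show a fall in the fluorescence ratio signal beyond about 16%, limit read from the data, passing the limit was not always enough; inconclusive means exactly half of the replicate wells pass the set limit; inactive means fewer than half of replicates pass the limit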;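 further: 0% = DMSO wells and 100% = Ran loaded with GDP instead of GTP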
# Hck Nef conf = confirmation of Hck-Nef kinase inhibitors; shares compounds with Hck Nef HTS; Recombinant Hck-YEEI:Nef, Z-Lyte FRET kinase assay; calls only at 10 µM; hit rate 28% among 1,300; AID 463188;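 active means average inhibition of at least 50%, with Z-scores no higher than 3 in both the phospho-tyrosine peptide and fluorescence counterscreens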
# * = called active by the depositor; i = inactive; ? = inconclusive; · = no result given; + = active, no number. A selection: hits, their analogues and other compounds. The true share with any hit is near 1.5%.
SMILES,CaV13 ICDI inh,Hck Nef HTS,Runt-CBFb FRET,Runt-SMMHC FRET,RanGTP-Imp inh,Hck Nef conf
Cc1c2ccccc2nc2ccccc12,-4.0,·,·,·,3.8,·
C=CCNC(=O)/C(C#N)=C/c1c(N2CCCCCC2)nc2ccccn2c1=O,4.2,·,·,·,3.8,·
CCNC(=O)c1c(O)c2ccccc2[nH]c1=O,4.5,-3.6,0.7,-2.1,96.0*,·
O=C(CSc1nncc2ccccc12)Nc1ccc(C(=O)O)cc1,-2.5,·,·,·,6.3,·
COc1ccc2cc3cc(C(=O)Nc4cc(OC)c(OC)c(OC)c4)oc3nc2c1,-3.4,1.2,-12.9,-31.1,?,·
NS(=O)(=O)c1ccc(N/N=C/c2ccc(O)cc2O)c([N+](=O)[O-])c1,-7.2,92.5*,-0.6,0.2,?,+
CS(=O)(=O)N(CC(=O)N1CCCC1)c1ccc(Cl)cc1,2.5,·,·,·,4.5,·
COc1ccc(-c2cc3ccc(O)cc3oc2=O)cc1OC,-0.9,·,·,·,106.4*,·
NS(=O)(=O)c1ccc(NC(=O)COc2ccc(S(=O)(=O)N3CCCC3)cc2)cc1,-4.6,·,·,·,-2.7,·
O=C(/C=C/c1ccco1)NC(=S)Nc1ccccc1N1CCCC1,-4.7,21.0,24.8,36.0,-12.1,·
CCC(/C=C1\Oc2ccc(OC)cc2N1C)=C\c1sc2ccccc2[n+]1CCCS(=O)(=O)[O-],4.8,·,·,·,·,·
CSc1sc(-c2ccnc(SCCS(C)(=O)=O)n2)c(-c2ccccc2)c1C#N,8.3,71.6*,1.6,33.6,-0.9,i
NS(=O)(=O)c1ccc(NC(=O)/C=C/c2cn(-c3ccccc3)nc2-c2cccc(Cl)c2)cc1,-9.6,89.6*,-2.7,-13.4,4.1,i
CN(C)S(=O)(=O)c1cccc(NC(=S)N/N=C/c2ccc(O)c(O)c2O)c1,-2.2,91.5*,37.0,8.7,3.8,+
CCC(C(=O)N1CCN(Cc2ccc3c(c2)OCO3)CC1)n1c(=O)[nH]c2ccccc2c1=O (centres undefined),-3.1,·,·,·,0.4,·
CC(OC(=O)/C(C#N)=C/c1ccc(N(C)C)cc1)C(=O)N(C)c1ccccc1 (centres undefined),6.8,·,·,·,92.2*,·
COc1cc2cc(CCCOC(=O)c3ccc4c(c3)OCO4)oc(=O)c2cc1OC,-2.6,·,·,·,·,·
CCCCn1nc(NC(=O)c2cccs2)c2cc3ccccc3nc21,-8.0,12.6,25.6,63.4*,73.5*,·
CCN(CC)c1ccc(/C=N/N2CCN(Cc3ccccc3)CC2)cc1,-19.3,57.4*,2.0,12.3,0.6,i
CCCCn1c(NCc2ccccc2NS(=O)(=O)c2ccc(C)cc2)nc2ccccc21,-6.4,2.4,0.5,-1.1,2.8,·
Cc1cc(NC(=O)CSCC(=O)N(C)Cc2ccc(Cl)cc2Cl)no1,-15.5,·,·,·,-2.4,·
Nc1c(C(=O)NC2CC2)sc2nc3c(c(-c4ccco4)c12)CC/C3=C/c1ccco1,·,85.3*,27.4,-18.8,·,i
O=C1OC(c2cccs2)=N/C1=C\c1ccc(-c2ccccc2Cl)o1,-8.1,-0.1,-0.6,6.3,-2.3,·
CCOC(=O)c1cc(-c2ccccc2)sc1NC(=O)COC(=O)c1cccc(S(N)(=O)=O)c1,-2.9,57.6*,-49.3,-55.6,-2.1,+
CC(C)(C)c1ccc(C(=O)CC(Sc2ccc(Cl)cc2)C(=O)O)cc1 (centres undefined),-8.3,76.8*,47.1,42.6,-2.2,i
SMILES,CaV13 ICDI inh,Hck Nef HTS,Runt-CBFb FRET,Runt-SMMHC FRET,RanGTP-Imp inh,Hck Nef conf
Cc1nsc2nc3c(F)c(F)c(F)c(F)c3cc12,-6.5,·,·,·,-0.4,·
O=c1c2ccccc2c(C=Nc2ccccc2O)c(O)n1-c1nccs1,-4.1,8.1,-13.1,-18.4,41.1*,·
COc1ccc(C(=O)NCCNc2nc3ccc(C)cc3cc2C#N)cc1,24.9,·,·,·,65.4*,·
COC(=O)[C@H]1C[C@H](C(=O)O)[C@@H](C)C1(C)C,-15.6,·,·,·,·,·
O=C(/C=C/c1ccco1)Nc1ccccc1C(=O)O,-4.9,54.8*,30.2,15.3,-4.9,i
COc1cc2ccc(NC(C)=O)cc2cc1OC,-5.3,·,·,·,·,·
Cc1ccc(/C=N\Nc2cn[nH]c(=O)c2Cl)cc1,-5.0,1.6,1.2,-0.4,4.5,·
O=C(c1cccc(C(F)(F)F)c1)c1c[nH]c(C(=O)NCC2CCCO2)c1 (centres undefined),-6.3,2.2,-1.9,2.3,1.1,·
CN(C)CCCNC(=O)C[C@H]1C[C@H](C(=O)N2CCOCC2)[C@@]2(CCC3CCCC3)c3[nH]c4cc(CCC(=O)N(C)C)ccc4c3CCN2C1=O,-8.6,·,·,·,·,·
Cc1ccc(C2NC(=O)c3c(sc4c3CCN(C)C4)N2)s1 (centres undefined),·,1.5,42.4,135.9*,114.2*,·
COc1cc(/C=C2/SC(=Nc3ccc(O)cc3)NC2=O)cc(OC)c1O,-3.8,32.0,-4.1,-51.1,1.4,·
CCN(c1ccccc1)S(=O)(=O)c1cc(C(=O)Oc2ccc3c(C)cc(=O)oc3c2)ccc1C,-2.1,55.7*,13.4,25.1,-3.6,·
CCc1nc2sc(C(C)=O)c(N)c2c2c1CCCC2,-2.5,37.1,34.1,81.0*,28.0*,·
COCCCn1c(C(=O)Nc2ccc3c(c2)OCO3)cc2c(=O)n3cccc(C)c3nc21,-3.3,·,·,·,·,·
N#CC1=C(N)Oc2cc(N)ccc2C1c1cc(Br)cs1 (centres undefined),-6.1,·,·,·,-8.7,·
COCCNC(=O)CN(C(=O)CCC(=O)Nc1ccccn1)c1ccccc1OC,4.3,·,·,·,-3.4,·
CCOC(=O)c1sc(NC(=O)c2c(CC)noc2C)nc1C,-5.3,·,·,·,·,·
CC(=O)OCC1=C(C(=O)O)N2C(=O)C(NC(=O)c3ccc(COc4c(C)cccc4Cl)o3)C2SC1 (centres undefined),3.2,76.9*,-2.6,-0.1,-0.2,i
Cc1ccc(/C=C2\CCC3=C2OC(N)=C(C#N)C3c2ccc(C)cc2)cc1 (centres undefined),·,3.7,-31.4,-74.1,-81.2,·
CCOC(=O)N1CCN(C(=O)c2ccc3c(=O)n(-c4ccc(F)cc4)c(=S)[nH]c3c2)CC1,-4.4,53.2*,-0.2,2.4,2.3,i
CCn1c(C)c(C(C)=O)c(N2CCCCC2)nc1=S,-5.4,-2.6,1.2,1.3,1.6,·
c1ccc(-c2oc3ncnc(NCCCN4CCOCC4)c3c2-c2ccccc2)cc1,·,60.5*,0.7,0.3,6.2,+

# Screening results: PubChem, several laboratories
